The values that follow come from ChEMBL document CHEMBL5365542, “Difluoromethyl-1,3,4-oxadiazoles Are Selective, Mechanism-Based, and Essentially Irreversible Inhibitors of Histone Deacetylase 6” (J Med Chem, 2023).

Assay [1] deals with T1, Histone deacetylase 6 (Danio rerio) (UniProt F8W4B7).
T1 sequence (whole entry): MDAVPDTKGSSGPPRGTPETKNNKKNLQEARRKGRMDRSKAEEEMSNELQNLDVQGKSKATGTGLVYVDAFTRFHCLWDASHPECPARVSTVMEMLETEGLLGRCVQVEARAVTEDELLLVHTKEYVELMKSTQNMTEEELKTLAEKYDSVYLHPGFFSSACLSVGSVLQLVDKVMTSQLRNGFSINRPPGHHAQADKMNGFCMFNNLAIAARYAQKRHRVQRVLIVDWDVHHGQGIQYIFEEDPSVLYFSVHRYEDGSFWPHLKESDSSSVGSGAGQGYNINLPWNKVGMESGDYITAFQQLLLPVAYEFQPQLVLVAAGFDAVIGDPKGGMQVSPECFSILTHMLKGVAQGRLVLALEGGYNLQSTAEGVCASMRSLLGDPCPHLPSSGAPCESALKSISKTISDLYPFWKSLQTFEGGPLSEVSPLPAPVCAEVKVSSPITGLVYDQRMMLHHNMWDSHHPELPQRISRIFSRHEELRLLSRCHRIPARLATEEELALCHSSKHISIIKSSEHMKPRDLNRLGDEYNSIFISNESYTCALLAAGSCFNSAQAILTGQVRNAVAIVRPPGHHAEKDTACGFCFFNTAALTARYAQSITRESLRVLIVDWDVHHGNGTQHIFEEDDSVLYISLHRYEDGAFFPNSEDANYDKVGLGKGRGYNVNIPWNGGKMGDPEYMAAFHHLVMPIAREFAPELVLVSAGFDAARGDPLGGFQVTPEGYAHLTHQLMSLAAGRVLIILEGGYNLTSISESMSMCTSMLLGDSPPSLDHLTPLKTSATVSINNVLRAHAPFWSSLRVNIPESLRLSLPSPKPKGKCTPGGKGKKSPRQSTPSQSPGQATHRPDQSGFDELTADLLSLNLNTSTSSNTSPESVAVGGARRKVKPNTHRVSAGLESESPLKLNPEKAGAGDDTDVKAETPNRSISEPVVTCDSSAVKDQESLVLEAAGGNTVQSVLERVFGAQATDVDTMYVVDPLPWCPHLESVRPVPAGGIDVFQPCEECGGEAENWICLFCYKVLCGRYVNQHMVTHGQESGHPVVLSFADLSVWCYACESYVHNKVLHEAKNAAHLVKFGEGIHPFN
Nature of the assay: Irreversible inhibition of Danio rerio HDAC6 catalytic domain 2 assessed as enzyme catalysed ring opening by measuring 2-(Benzylamino)pyrimidine-5-carbohydrazide level at 100 uM incubated overnight by LC-MS analysis. The method, boiled down:
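Danio rerio HDAC6 catalytic domain 2 (zCD2), 50 μM, in 50 mM HEPES pH 7.5, 100 mM KCl, 1 mM TCEP, 5% glycerol, incubated overnight with 100 μM inhibitor (100 μL). Enzyme-free inhibitor controls run in parallel. Protein precipitated with methanol and filtered. Filtrate analysed by C18 reverse-phase UPLC-MS with a 2-min H2O/MeCN gradient.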

For assay [2], the target named is T2, Protein deacetylase HDAC6 (Homo sapiens, UniProt Q9UBN7).
T2 sequence (Q9UBN7 whole entry): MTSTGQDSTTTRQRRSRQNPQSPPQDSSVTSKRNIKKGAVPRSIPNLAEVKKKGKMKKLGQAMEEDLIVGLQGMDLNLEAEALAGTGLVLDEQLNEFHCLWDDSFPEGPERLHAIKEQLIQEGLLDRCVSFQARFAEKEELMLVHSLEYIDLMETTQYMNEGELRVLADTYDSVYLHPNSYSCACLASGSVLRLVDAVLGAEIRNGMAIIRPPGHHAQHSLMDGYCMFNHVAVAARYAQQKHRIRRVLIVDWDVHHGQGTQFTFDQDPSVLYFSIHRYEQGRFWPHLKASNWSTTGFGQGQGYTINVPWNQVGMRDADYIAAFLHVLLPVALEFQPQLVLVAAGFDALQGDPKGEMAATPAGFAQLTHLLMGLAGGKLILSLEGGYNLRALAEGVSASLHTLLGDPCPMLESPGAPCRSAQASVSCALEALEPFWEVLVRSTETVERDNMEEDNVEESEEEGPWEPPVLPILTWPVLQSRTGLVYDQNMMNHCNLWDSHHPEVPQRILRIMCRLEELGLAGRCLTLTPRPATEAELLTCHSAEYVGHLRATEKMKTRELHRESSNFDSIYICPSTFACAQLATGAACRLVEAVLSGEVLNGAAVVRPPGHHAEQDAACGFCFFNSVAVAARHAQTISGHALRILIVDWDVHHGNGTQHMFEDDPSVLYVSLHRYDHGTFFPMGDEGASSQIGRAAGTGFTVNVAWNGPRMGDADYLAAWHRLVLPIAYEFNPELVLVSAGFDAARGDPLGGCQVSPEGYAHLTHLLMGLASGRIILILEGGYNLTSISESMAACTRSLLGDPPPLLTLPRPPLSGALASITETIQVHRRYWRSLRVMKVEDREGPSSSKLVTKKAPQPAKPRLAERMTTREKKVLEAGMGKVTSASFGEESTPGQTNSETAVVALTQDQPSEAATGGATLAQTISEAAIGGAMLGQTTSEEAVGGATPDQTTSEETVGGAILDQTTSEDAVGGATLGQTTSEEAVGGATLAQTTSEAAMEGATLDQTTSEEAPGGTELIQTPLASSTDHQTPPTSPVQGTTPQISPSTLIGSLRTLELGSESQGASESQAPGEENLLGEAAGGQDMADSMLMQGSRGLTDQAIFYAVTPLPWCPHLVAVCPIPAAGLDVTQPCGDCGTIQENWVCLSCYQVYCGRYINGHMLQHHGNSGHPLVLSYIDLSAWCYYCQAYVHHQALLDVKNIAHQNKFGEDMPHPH
The assay can be described thus: Inhibition of N-terminal GST tagged human recombinant HDAC6 (1 to 1215 residues) expressed in Sf9 insect cells using Z-Lys(Ac)-AMC as fluorogenic substrate preincubated for 5 mins followed by substrate addition and measured after 90 mins by microplate reader analysis.

Usually IC50 stands for the concentration that inhibits the measured activity by half. Consider `FC(F)c1nnc(-c2cnc(NCc3ccccc3)nc2)o1`, for which, in assay [1], the Activity turned out to be 9 µM. Besides, in assay [2], the IC50 was found to be 347 nM.

For the compound `FC(F)(F)c1nnc(-c2cnc(NCc3ccccc3)nc2)o1`, in assay [1], the Activity was determined as 18 µM. Moreover, in assay [2], the IC50 was 840 nM.
